Test results as given in ChEMBL document CHEMBL3817745, “Structure-Activity Relationship for the 4(3H)-Quinazolinone Antibacterials” (J Med Chem, 2016).
In brackets after ≈: the same amount, converted by molar mass.

Columns and labels:
Assay type in all cases: functional
[1] = system: Staphylococcus aureus; test: Antibacterial activity against vancomycin/methicillin-resistant Staphylococcus aureus VRS1 clinical isolate incubated for 16 to 20 hrs by microdilution method
[2] = system: Staphylococcus aureus; test: Antibacterial activity against vancomycin/methicillin-resistant Staphylococcus aureus VRS2 clinical isolate incubated for 16 to 20 hrs by microdilution method
[3] = system: Staphylococcus epidermidis; test: Antibacterial activity against Staphylococcus epidermidis ATCC 35547 incubated for 16 to 20 hrs by microdilution method
Summary of the method: (§1)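 CLSI broth microdilution. 2-fold serial dilutions were made in cation-adjusted Mueller–Hinton broth, with 5% lysed horse blood added for Streptococcus strains, in triplicate. Inoculum 5×10^5 CFU/mL. Plates incubated 36 °C for 16–20 h. MIC taken as the lowest concentration visibly inhibiting growth.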

[4] = system: Streptococcus oralis; test: Antibacterial activity against Streptococcus oralis ATCC 9811 incubated for 16 to 20 hrs by microdilution method; summary of the method: as §1
[5] = system: Streptococcus pyogenes; test: Antibacterial activity against Streptococcus pyogenes ATCC 49399 incubated for 16 to 20 hrs by microdilution method; summary of the method: as §1
[6] = system: Bacillus cereus; test: Antibacterial activity against Bacillus cereus ATCC 13061 incubated for 16 to 20 hrs by microdilution method; summary of the method: as §1
[7] = system: Staphylococcus aureus; test: Antibacterial activity against methicillin-susceptible Staphylococcus aureus ATCC 29213 incubated for 16 to 20 hrs by microdilution method
[8] = system: Enterococcus faecium; test: Antibacterial activity against Enterococcus faecium NCTC 7171 incubated for 16 to 20 hrs by microdilution method; summary of the method: as §1
[9] = system: Klebsiella pneumoniae; test: Antibacterial activity against Klebsiella pneumoniae ATCC 700603 incubated for 16 to 20 hrs by microdilution method; summary of the method: as §1
[10] = system: Acinetobacter baumannii; test: Antibacterial activity against Acinetobacter baumannii ATCC 17961 incubated for 16 to 20 hrs by microdilution method; summary of the method: as §1
[11] = system: Pseudomonas aeruginosa; test: Antibacterial activity against Pseudomonas aeruginosa […] incubated for 16 to 20 hrs by microdilution method; summary of the method: as §1
[12] = system: Escherichia coli; test: Antibacterial activity against Escherichia coli ATCC 25922 incubated for 16 to 20 hrs by microdilution method; summary of the method: as §1
[13] = system: Klebsiella aerogenes; test: Antibacterial activity against Enterobacter aerogenes ATCC 35029 incubated for 16 to 20 hrs by microdilution method; summary of the method: as §1

Row | SMILES | MIC [1] | MIC [2] | MIC [3] | MIC [4] | MIC [5] | MIC [6] | MIC [7] | MIC [8] | MIC [9] | MIC [10] | MIC [11] | MIC [12] | MIC [13]
1 | CN[C@@H](CC(C)C)C(=O)N[C@H]1C(=O)N[C@@H](CC(N)=O)C(=O)N[C@H]2C(=O)N[C@H]3C(=O)N[C@H](C(=O)N[C@@H](C(=O)O)c4cc(O)cc(O)c4-c4cc3ccc4O)[C@H](O)c3ccc(c(Cl)c3)Oc3cc2cc(c3O[C@H]2O[C@@H](CO)[C@H](O)[C@@H](O)[C@@H]2O[C@@H]2C[C@@](C)(N)[C@@H](O)[C@@H](C)O2)Oc2ccc(cc2Cl)[C@H]1O | 512 µg/mL (≈ 353 µM) | 64 µg/mL (≈ 44.2 µM) | 16 µg/mL (≈ 11 µM) | 0.5 µg/mL (≈ 0.345 µM) | 0.5 µg/mL (≈ 0.345 µM) | 1 µg/mL (≈ 0.69 µM) |  |  |  |  |  |  | 
2 | O=C(O)c1ccc(/C=C/c2nc3ccccc3c(=O)n2-c2cccc(O)c2)cc1 |  |  |  |  |  |  | > 128 µg/mL | ≥ 8 µg/mL | ≥ 16 µg/mL | ≥ 16 µg/mL | ≥ 16 µg/mL | ≥ 16 µg/mL | ≥ 16 µg/mL
3 | O=c1c2ccccc2nc(/C=C/c2ccc(O)cc2)n1-c1cccc(O)c1 |  |  |  |  |  |  | > 128 µg/mL | ≥ 8 µg/mL | ≥ 16 µg/mL | ≥ 16 µg/mL | ≥ 16 µg/mL | ≥ 16 µg/mL | ≥ 16 µg/mL
4 | O=c1c2ccccc2nc(/C=C/c2ccc(Cl)cc2)n1-c1cccc(O)c1 |  |  |  |  |  |  | 0.125 µg/mL (≈ 0.333 µM) | ≥ 8 µg/mL | ≥ 16 µg/mL | ≥ 16 µg/mL | ≥ 16 µg/mL | ≥ 16 µg/mL | ≥ 16 µg/mL
5 | Cc1ccc(-c2nc3ccccc3c(=O)n2-c2cccc(O)c2)cc1 |  |  |  |  |  |  | 128 µg/mL (≈ 390 µM) | ≥ 8 µg/mL | ≥ 16 µg/mL | ≥ 16 µg/mL | ≥ 16 µg/mL | ≥ 16 µg/mL | ≥ 16 µg/mL
6 | O=c1c2ccccc2nc(/C=C/c2ccccc2)n1-c1cccc(O)c1 |  |  |  |  |  |  | 0.5 µg/mL (≈ 1.47 µM) | ≥ 8 µg/mL | ≥ 16 µg/mL | ≥ 16 µg/mL | ≥ 16 µg/mL | ≥ 16 µg/mL | ≥ 16 µg/mL
7 | N#Cc1ccc(/C=C/c2nc3cc(C(=O)O)ccc3c(=O)n2-c2cccc(C(=O)O)c2)cc1 |  |  |  |  |  |  | 128 µg/mL (≈ 293 µM) | ≥ 8 µg/mL | ≥ 16 µg/mL | ≥ 16 µg/mL | ≥ 16 µg/mL | ≥ 16 µg/mL | ≥ 16 µg/mL
8 | O=c1c2ccccc2nc(/C=C/c2ccc(C(F)(F)F)cc2)n1-c1cccc(O)c1 |  |  |  |  |  |  | 128 µg/mL (≈ 313 µM) | ≥ 8 µg/mL | ≥ 16 µg/mL | ≥ 16 µg/mL | ≥ 16 µg/mL | ≥ 16 µg/mL | ≥ 16 µg/mL
9 | O=c1c2ccccc2nc(/C=C/c2ccccc2F)n1-c1cccc(O)c1 |  |  |  |  |  |  | 1 µg/mL (≈ 2.79 µM) | ≥ 8 µg/mL | ≥ 16 µg/mL | ≥ 16 µg/mL | ≥ 16 µg/mL | ≥ 16 µg/mL | ≥ 16 µg/mL
10 | COc1ccc(/C=C/c2nc3ccccc3c(=O)n2-c2cccc(O)c2)cc1 |  |  |  |  |  |  | 4 µg/mL (≈ 10.8 µM) | ≥ 8 µg/mL | ≥ 16 µg/mL | ≥ 16 µg/mL | ≥ 16 µg/mL | ≥ 16 µg/mL | ≥ 16 µg/mL
11 | O=c1c2ccccc2nc(/C=C/c2ccc3c(c2)OCO3)n1-c1cccc(O)c1 |  |  |  |  |  |  | 2 µg/mL (≈ 5.2 µM) | ≥ 8 µg/mL | ≥ 16 µg/mL | ≥ 16 µg/mL | ≥ 16 µg/mL | ≥ 16 µg/mL | ≥ 16 µg/mL
12 | O=c1c2ccccc2nc(/C=C/c2ccccc2[N+](=O)[O-])n1-c1cccc(O)c1 |  |  |  |  |  |  | 128 µg/mL (≈ 332 µM) | ≥ 8 µg/mL | ≥ 16 µg/mL | ≥ 16 µg/mL | ≥ 16 µg/mL | ≥ 16 µg/mL | ≥ 16 µg/mL
13 | CC(=O)OCc1cccc(-n2c(/C=C/c3ccc(C#N)cc3)nc3ccccc3c2=O)c1 |  |  |  |  |  |  |  | ≥ 8 µg/mL | ≥ 16 µg/mL | ≥ 16 µg/mL | ≥ 16 µg/mL | ≥ 16 µg/mL | ≥ 16 µg/mL
14 | O=C(O)c1cccc(-n2c(/C=C/c3ccc(Cl)cc3)nc3ccncc3c2=O)c1 |  |  |  |  |  |  |  | ≥ 8 µg/mL | ≥ 16 µg/mL | ≥ 16 µg/mL | ≥ 16 µg/mL | ≥ 16 µg/mL | ≥ 16 µg/mL
15 | COC(=O)Nc1cccc(-n2c(/C=C/c3ccc(C#N)cc3)nc3ccccc3c2=O)c1 |  |  |  |  |  |  |  | ≥ 8 µg/mL | ≥ 16 µg/mL | ≥ 16 µg/mL | ≥ 16 µg/mL | ≥ 16 µg/mL | ≥ 16 µg/mL
16 | O=c1c2ccccc2nc(/C=C/c2cccc(F)c2)n1-c1cccc(O)c1 |  |  |  |  |  |  |  | ≥ 8 µg/mL | ≥ 16 µg/mL | ≥ 16 µg/mL | ≥ 16 µg/mL | ≥ 16 µg/mL | ≥ 16 µg/mL
